From ChEMBL document CHEMBL4014337, “Antimalarial Inhibitors Targeting Serine Hydroxymethyltransferase (SHMT) with in Vivo Efficacy and Analysis of their Binding Mode Based on X-ray Cocrystal Structures” (J Med Chem, 2017)

Tests used:
[1] = Partition coefficient, logD of compound at pH 7.4 by HPLC analysis; format: physicochemical; conditions: octanol/water
How it was run: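 logD at pH 7.4 measured by HPLC.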

[2] = Kinetic solubility of the compound in pH 6.5 phosphate buffer after 30 mins by nephelometry; format: physicochemical; conditions: pH 6.5, 0.5 h
[3] = Kinetic solubility of the compound in pH 2 HCl after 30 mins by nephelometry; format: physicochemical; conditions: buffer, pH 2, 0.5 h
Salmonella typhimurium = assay: Mutagenicity in Salmonella typhimurium TA98 assessed as increase in number of revertant colonies at 1250 to 5000 ug/ml in absence of ariclor-induced rat liver S9 fraction by Ames test relative to control; format: toxicity; conditions: salmonella enterica subsp. enterica serovar typhimurium
How it was run: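 Ames plate incorporation test run in two independent experiments across five Salmonella strains, with and without metabolic activation. Revertant colonies were counted per plate and compared with concurrent vehicle controls. A reproducible increase of ≥2-fold in revertant colony number over vehicle control was scored as evidence of mutagenicity.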

[4] = Cytotoxicity against human HepG2 cells after 72 hrs by CyQuant-Direct reagent based fluorescence assay; format: cell-based

Row | Compound | logD [1] | Kinetic_solubility [2] | Kinetic_solubility [3] | fold change (FC) (Salmonella typhimurium) | IC20 at 72 h [4] [µM]
1 | Cc1[nH]nc2c1C(c1cc(N3CCC(C(=O)O)CC3)cc(C(F)(F)F)c1)(C(C)C)C(C#N)=C(N)O2 (racemic) | 1.6 | Soluble | Soluble |  | 
2 | COc1ccc(-c2cc(C(F)(F)F)cc(C3(C(C)C)C(C#N)=C(N)Oc4n[nH]c(C)c43)c2)cc1C(=O)O (racemic) | 1.7 | Soluble | Soluble |  | 
3 | Cc1[nH]nc2c1C(c1cc(-c3cccc(C(=O)O)c3)cc(C(F)(F)F)c1)(C(C)C)C(C#N)=C(N)O2 (racemic) | 1.8 |  |  |  | 
4 | Cc1[nH]nc2c1C(c1cc(F)cc(-c3cccc(C(=O)O)c3)c1)(C(C)C)C(C#N)=C(N)O2 (racemic) | 1.5 | Soluble | Soluble | >= 2 | 
5 | Cc1[nH]nc2c1C(c1cc(C#N)cc(-c3cccc(C(=O)O)c3)c1)(C(C)C)C(C#N)=C(N)O2 (racemic) | 1.4 |  |  |  | 
6 | Cc1[nH]nc2c1C(c1cc(N3CC4CCCC4C3)cc(C(F)(F)F)c1)(C(C)C)C(C#N)=C(N)O2 (racemic) |  | Soluble | Soluble |  | 
7 | Cc1[nH]nc2c1C(c1cc(N3CCS(=O)(=O)CC3)cc(C(F)(F)F)c1)(C(C)C)C(C#N)=C(N)O2 (racemic) |  | Soluble | Soluble |  | 
8 | Cc1[nH]nc2c1C(c1cc(F)cc(N3CCOCC3)c1)(C(C)C)C(C#N)=C(N)O2 (racemic) |  | Soluble | Soluble |  | 
9 | Cc1[nH]nc2c1C(c1cc(F)cc(N3CCC(C(=O)O)CC3)c1)(C(C)C)C(C#N)=C(N)O2 (racemic) | 1.2 |  |  |  | 
10 | Cc1[nH]nc2c1C(c1cc(-c3cccnc3)cc(C(F)(F)F)c1)(C(C)C)C(C#N)=C(N)O2 (racemic) |  |  |  |  | 18.9
11 | Cc1[nH]nc2c1C(c1cc(F)cc(-c3ccncc3)c1)(C(C)C)C(C#N)=C(N)O2 (racemic) |  | Soluble | Soluble |  | 
